Measurements published in the array DNA melting data of Ke et al. (doi:10.1101/2024.01.08.574731).

What was measured:
[1] = folding enthalpy; higher = less favourable; fluorescence melt of hairpins on a sequencing array, two-state fit; conditions: sodium 0.088 M
Summary of the method: (§1)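 Two-state fits, bootstrapped, provided melting temperature and folding enthalpy from Cy3 fluorescence normalised to pre-quench Cy3 and to control constructs. Library hairpins with annealed Cy3 and quencher oligos were imaged on a sequenced MiSeq flow cell in 50 mM Na-HEPES pH 8.0, 25 mM NaCl, at 2.5 °C intervals up to 60 °C. Four replicates were combined with inverse-variance weighting. A 9.35 °C upward shift was applied to fitted temperatures to match UV melts.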

[2] = melting temperature; fluorescence melt of hairpins on a sequencing array, two-state fit, raised by 9.35 °C to match UV melts; conditions: sodium 0.088 M
Summary of the method: as §1

Row | Sequence | folding enthalpy [1] [kcal/mol] | Tm [2] [°C]
1 | GGCGTCGAAAGACCTGCC ((((((....)))..))) | -18.5 | 46.6
2 | GCGGGAGGAAACCCCCAC (.(((.(....).))).) | -10.6 | 27.7
3 | GATCACCTGAGTGATC ((((((....)))))) | -35.8 | 57
4 | GGAAGACGAAAGTCATCC (((.(((....))).))) | -26 | 48.7
5 | GATCTTGCCGAAGATC ((((((....)))))) | -28.1 | 46.1
6 | GCGGGGACGAAAGTCCGC (((..(((....)))))) | -13.2 | 58.5
7 | GCACGTCGAAAGACATGC (((.(((....))).))) | -31.7 | 52.7
8 | GATCTCACCGGAGATC ((((((....)))))) | -43.9 | 52.2
9 | GGTTAGCGAAAGCTTACC (((.(((....))).))) | -23.2 | 52
10 | GTACAGAAATGTAC (((((....))))) | -20.2 | 40.4
11 | GGAGTCGGAAACGATTCC (((.(((....))).))) | -30.1 | 50.3
12 | GCGGTGCGAAAGCAAGGC ((..(((....)))..)) | -19.1 | 51.2
13 | GTGTACGAAAGTACTCAC ((((((....)))..))) | -11.4 | 35.7
14 | GCGTCGCGAAAGCAAGGC ((.(.((....)).).)) | -17.1 | 43.8
15 | GCGGTTGGAAACAGCCGC ((((.((....)).)))) | -40.1 | 64.6
16 | GGTCGCGAAAGCGCAACC ((((((....)))..))) | -13.1 | 42.4
17 | GATCAAGCTGTTGATC ((((((....)))))) | -31.2 | 42.7
18 | CCATTGAAAAATGG (((((....))))) | -22.2 | 41.6
19 | GCTTTGGAAACAAAGC ((((((....)))))) | -38.1 | 57.4
20 | GATCGGAGCGCCGATC ((((((....)))))) | -31.4 | 55
21 | GTGATCGGAAACGGTTAC ((.(.((....)).).)) | -29.9 | 31.9
22 | GTTGACGAAAGTCTAAAC ((((((....)))..))) | -12.8 | 30.4
23 | GATCCGTCCCGGATC ((((((...)))))) | -39.4 | 61

Row | Sequence | folding enthalpy [1] [kcal/mol] | Tm [2] [°C]
24 | GCACTCGGAAACAAGTGC (((((.(....).))))) | -29.3 | 46.3
25 | GTGTGCCGAAAGGCCAC (((.(((....)))))) | -20.6 | 63.8
26 | GATCGTTCAAACGATC ((((((....)))))) | -42.7 | 55
27 | GCTCCACGAAAGTGAGC (((.(((....)))))) | -26.2 | 54
28 | CACGGGAAACCGTG (((((....))))) | -30.9 | 58.8
29 | GCAAGCCGAAAGGCATGC (((.(((....))).))) | -24.9 | 64
30 | GTTATAGCGAAAGCTAAC (((..(((....)))))) | -14.3 | 29.9
31 | GATCTTCTCAAAGATC ((((((....)))))) | -33.4 | 45.2
32 | GTAACTCGAAAGAGGTAC (((.(((....))).))) | -28.7 | 51.6
33 | CAGGAGAAATCCTG (((((....))))) | -19.7 | 43.7
34 | GTCTGGACGAAAGTCGAC (((..(((....)))))) | -17.6 | 38.4
35 | GGGTTACCGAAAGGTCCC (((..(((....)))))) | -19.4 | 41
36 | GATCCAAGGCTGGATC ((((((....)))))) | -35.5 | 48.9
37 | GTACATCGAAAGATCTAC (((.(((....))).))) | -10.2 | 25.1
38 | CGCTTCGGAAACGAGGCG (((.(((....))).))) | -42.4 | 55.9
39 | GTCCTTCGAAAGAAGAC (((.(((....)))))) | -18.3 | 36.7
40 | GGTGACCGAAAGGTTACC (((.(((....))).))) | -40 | 60.5
41 | GTGATGTCGAAAGACCAC (((..(((....)))))) | -15 | 40.4
42 | GTGATTCGAAAGAACAC (((.(((....)))))) | -24.8 | 40.9
43 | GTGTAACGAAAGTTCCAC (((.(((....))).))) | -22.6 | 38.9
44 | GCATCGGCGAAAGCCTGC (((..(((....)))))) | -15.2 | 39.8
45 | GCCACCGAAAGGTTGGGC ((((((....)))..))) | -20.8 | 52.6
46 | GTTAACGAAAGTTAAC ((((((....)))))) | -28.9 | 56

Row | Sequence | folding enthalpy [1] [kcal/mol] | Tm [2] [°C]
47 | GTCTTTGCGAAAGCAGAC (((..(((....)))))) | -16.3 | 34.6
48 | GTCCGCGAAAGCGGGGAC ((((((....)))..))) | -8.28 | 47.3
49 | GGATTGGGAAACTAGTCC (((.(.(....).).))) | -23.6 | 27.3
50 | GTAACACGAAAGTGCTAC (((.(((....))).))) | -28.4 | 43.7
51 | GTTTGGCGAAAGCCCAAC (((.(((....))).))) | -19.1 | 39.1
52 | GGACATCGAAAGATATCC (((.(((....))).))) | -29.8 | 38
53 | GGGCGCGAAAGCGATCCC ((((((....)))..))) | -14.3 | 58.5
54 | GTCTGTCCGAAAGGAGAC (((..(((....)))))) | -15.1 | 31.3
55 | GTGAACGGAAACGTTCGC (.(((((....))))).) | -28.9 | 56.9
56 | GTGTTCGAAAGAACACAC ((((((....)))..))) | -11.8 | 65
57 | GTAACTCGAAAGAGATAC (((.(((....))).))) | -27.6 | 42
58 | GATCTGAGGGCAGATC ((((((....)))))) | -33.4 | 47.7
59 | GCCGTTGGAAACAACAGC ((.((((....)))).)) | -18.7 | 41.6
60 | GAGGTTGGAAACGATCTC (((.(.(....).).))) | -17.3 | 29.5
61 | GGCACTCGAAAGAGAGCC (((.(((....))).))) | -46.2 | 59
62 | GATCTATTCTTAGATC ((((((....)))))) | -40.9 | 44.8
63 | GAAGCCGAAAGGCCATTC ((((((....)))..))) | -8.97 | 28
64 | GGTTACGAAAGTAATACC ((((((....)))..))) | -14.9 | 33.5
65 | CGGTCGGAAACGACCCG ((((((....))).))) | -10 | 51.5
66 | GATCTCAGTGGAGATC ((((((....)))))) | -40.9 | 52.6
67 | GCGAGCAGTCGC ((((....)))) | -26.2 | 52.6
68 | GGACGAGGAAACCCGTCC (((((.(....).))))) | -39.1 | 54.2
69 | CATTGGAAACAATG (((((....))))) | -22.2 | 42.3

Row | Sequence | folding enthalpy [1] [kcal/mol] | Tm [2] [°C]
70 | GCTCACGAAAGTGGCAGC ((((((....)))..))) | -14.7 | 44.6
71 | GCTTCTCGAAAGAGAGC (((.(((....)))))) | -22 | 49.4
72 | GCCAATGGAAACATCGGC (((.(((....))).))) | -28.9 | 44
73 | GATTTGGGAAACCGAATC ((((.((....)).)))) | -31.1 | 44.5
74 | GCATCTGGAAACAGACGC ((.((((....)))).)) | -33 | 44.2
75 | GATCCGCTTACGGATC ((((((....)))))) | -37.3 | 59
76 | GGATCGAAAGATCC (((((....))))) | -29.6 | 65.3
77 | GGCGAGGGAAACCTTGCC (((.(((....))).))) | -44.4 | 58
78 | GACCTCGGAAACGAGGCC (.(((((....))))).) | -13 | 55.4
79 | GATCATCGACATGATC ((((((....)))))) | -30.4 | 44.8
80 | GGAAATCGAAAGATATCC (((.(((....))).))) | -26.2 | 37.8
81 | GGACGCGAAAGCGCTCC ((((((....))).))) | -20.5 | 54.9
82 | GCTTGGCGAAAGCGGAGC (((..((....))..))) | -16.8 | 48.6
83 | GCGATCGGAAACGACCGC (((.(((....))).))) | -48.9 | 55.5
84 | GAGCGCGAAAGCGACTC ((((((....))).))) | -16.9 | 60.3
85 | CGACCGGAAACGGCGTCG ((((((....)))..))) | -18.1 | 50.2
86 | CGCGGAAGCTCCGCG ((((((...)))))) | -26.3 | 68.8
87 | CGTGCGGAAACGCGCACG ((((((....)))..))) | -34.2 | 64
88 | GAGTGCGAAAGCAGTCTC ((((((....)))..))) | -23.7 | 58.1
89 | GATCGTTCTTACGATC ((((((....)))))) | -40.6 | 56.3
90 | GCACATTCGAAAGAATGC (((..(((....)))))) | -13.8 | 33
91 | GGATTGGGAAACTGATCC ((((..(....)..)))) | -28.1 | 34.4
92 | GAGGTGCGAAAGCAACTC (((.(((....))).))) | -26.2 | 66.5
